Hits are enriched below; roughly 0.95% of the tested compounds scored in any of these assays.
p97 inhibitor: blocks human p97 ATPase activity | AID 1481 | recombinant p97 ATPase, Kinase-Glo ATP luminescence, 3 h | 220,000 tested, 0.42% active | inhibition, % at 8 µM | P55072; in the data active means inhibition above about 15%
G6PDH CS: inhibits Leuconostoc G6PDH, flagging false hits in G6PDH-based assays; Purified L. mesenteroides G6PDH, diaphorase/resazurin coupled fluorescence, 45 min; inhibition, % at 5 µM; 200,000 tested, 0.12% active; in the data active means inhibition above about 50%
HKDC1 inhibitor: inhibitors of human hexokinase HKDC1 | Q2TB90 | recombinant HKDC1, G6PDH/diaphorase resazurin coupled fluorescence | inhibition, % at 20 µM | 340,000 tested, 0.16% active | AID 493160;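 active means inhibition above about 35% when tested at 20 µM, limit read from the data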
Target sequence (Q2TB90 whole entry, looked up): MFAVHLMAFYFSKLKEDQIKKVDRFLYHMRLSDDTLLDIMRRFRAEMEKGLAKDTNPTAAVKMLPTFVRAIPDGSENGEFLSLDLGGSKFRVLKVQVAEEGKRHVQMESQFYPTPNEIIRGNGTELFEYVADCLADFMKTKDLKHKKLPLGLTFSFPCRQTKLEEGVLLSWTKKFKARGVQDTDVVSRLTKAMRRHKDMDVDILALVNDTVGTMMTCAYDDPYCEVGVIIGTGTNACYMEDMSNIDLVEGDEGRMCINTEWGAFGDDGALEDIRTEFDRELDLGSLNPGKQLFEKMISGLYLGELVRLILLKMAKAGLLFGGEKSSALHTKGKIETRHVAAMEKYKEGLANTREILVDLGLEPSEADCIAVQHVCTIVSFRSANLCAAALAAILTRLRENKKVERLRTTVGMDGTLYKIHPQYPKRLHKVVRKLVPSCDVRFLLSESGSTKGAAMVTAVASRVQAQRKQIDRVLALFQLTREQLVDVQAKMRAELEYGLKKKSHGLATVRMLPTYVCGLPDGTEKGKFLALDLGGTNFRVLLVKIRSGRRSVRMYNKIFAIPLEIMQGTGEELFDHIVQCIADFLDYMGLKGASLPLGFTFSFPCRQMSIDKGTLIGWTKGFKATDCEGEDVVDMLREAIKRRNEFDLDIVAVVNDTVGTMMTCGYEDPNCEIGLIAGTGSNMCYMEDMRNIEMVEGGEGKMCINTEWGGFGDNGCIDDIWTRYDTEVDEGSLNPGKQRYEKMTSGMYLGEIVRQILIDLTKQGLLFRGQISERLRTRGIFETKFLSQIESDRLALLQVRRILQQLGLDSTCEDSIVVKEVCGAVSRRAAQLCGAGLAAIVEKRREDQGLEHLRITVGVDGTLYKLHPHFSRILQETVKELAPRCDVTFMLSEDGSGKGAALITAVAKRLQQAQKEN
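Assay system: recombinant HKDC1 hexokinase; detection: coupled resazurin fluorescence, excitation 525 nm, emission 613 nm; benchmarks: DMSO-plus-enzyme-mix negative control, buffer-substituted positive control; compound dosing: single 20 µM dose; schedule: 90 min at room temperature in dark; also added: glucose plus 1 mM ATP as hexokinase substrates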
SUMO HTRF inh: inhibitors of human SUMOylation (UBC9). P63279. HTRF SUMOylation assay, SAE1/SAE2 + UBC9, in vitro. inhibition, % at 35 µM. 290,000 tested, 0.36% active. AID 2006; in the data active means inhibition above about 50%, passing the limit was not always enough
Diaphorase inh: inhibits diaphorase or chemically oxidizes, flagging diaphorase assay artifacts. diaphorase resazurin-to-resorufin fluorescence, NADH, 16 min; bacterial (C. kluyveri) enzyme, not human. inhibition, % at 20 µM. 190,000 tested, 0.69% active. AID 1217;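 active means primary screen inhibition at 20 µM above a set limit, cut at about 50% in these data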
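Assay system: diaphorase enzyme from Clostridium kluyveri. Quantity: enzyme working solution with 0.14 U/mL diaphorase. Schedule: reaction incubation of 16 min at room temperature. Technique: resorufin fluorescence, excitation 544 nm, emission 590 nm. Controls: No-NADH positive control and DMSO neutral control.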
A number is an active result; i = inactive; nt = no result shown.

SMILES	p97 inhibitor	G6PDH CS	HKDC1 inhibitor	SUMO HTRF inh	Diaphorase inh
CCn1c2ccccc2c2nnc(SCc3ccccc3)nc21	i	i	i	i	i
CN(C)c1cccc2c(/C=N/O)ccc(N(C)C)c12	i	i	i	i	i
COc1cccc(C2C(C(=O)Nc3ccccc3)=C(C)N=c3s/c(=C/c4ccc(OCC(=O)O)cc4)c(=O)n32)c1 (centres undefined)	i	i	i	i	i
Cc1ccccc1OCC(=O)Nc1ccc(N2CCN(C)CC2)c(Cl)c1	nt	nt	i	i	nt
CCCN(CCC)C(=O)CSc1nc2c(sc(=S)n2-c2ccc(OCC)cc2)c(=O)[nH]1	i	i	i	i	80.3
CC1=C(C(=O)OCc2ccc3c(c2)OCO3)C(c2ccc(O)c([N+](=O)[O-])c2)NC(=O)N1 (centres undefined)	i	i	i	i	52
O=C(c1cc(COc2ccc(F)cc2Cl)on1)N1CCC(c2ccncc2)CC1	i	i	i	i	68
O=[N+]([O-])c1ccc(O)c2ncccc12	i	65.6	i	i	i
O=c1oc2c3c4c(cc2s1)CCCN4CCC3	i	i	i	78	i
Cc1ccc2oc(-c3ccc(C)c(NC(=O)Cc4cccs4)c3)nc2c1	i	i	i	56.1	i
S=c1nc(-c2ccccc2)oc2c1CCCC2	i	i	i	i	65.0
c1ccc(N2CCN(CC3CCCCC3)CC2)cc1	nt	nt	i	i	nt
Cc1ccc(S(=O)(=O)/N=C2/NC(=O)/C(=C\c3cc(Br)cc(Br)c3O)S2)cc1	nt	nt	i	62	nt
Cc1ccccc1C(=O)Nc1ccnn1C1CCN(Cc2ccc(CO)o2)CC1	nt	nt	i	i	nt
O=C(NCC1COc2ccccc2O1)c1cccc(S(=O)(=O)NCc2ccccc2)c1 (centres undefined)	nt	nt	i	nt	nt
Cc1cc(C)cc(-n2ccn(CC(=O)NCCc3ccccc3)c(=O)c2=O)c1	nt	nt	i	nt	nt
CCOC(=O)c1ccc(CC(=O)c2ccc(O)c(O)c2O)o1	i	i	i	i	76.1
Cc1ccc(OC(=O)CCNC(=O)c2ccccc2Cl)c(Br)c1	nt	nt	i	nt	nt
O=C(CSc1n[nH]c(-c2ccccc2)n1)Nc1ncc(Br)cc1Br	i	i	48	i	59
NC(=O)C1=C[C@@H](c2ccc(C(F)(F)F)cc2)C[C@@H](OCc2ccc(CO)cc2)O1	i	i	i	i	52
O=C1N=C(N2CCCC2C(=O)O)S/C1=C\c1ccco1 (centres undefined)	i	i	i	i	i
CCCOc1ccc(Cl)cc1/C=C1/C(=O)ON=C1C	nt	nt	i	i	nt
CSCCC(NC(=O)c1ccccc1Cl)C(=O)NNC(=O)c1ccncc1 (centres undefined)	nt	nt	i	nt	nt
NC(=S)N/N=C/c1cccc(O)c1O	i	66	i	i	60
Cc1cc(C(=O)N2CCc3c([nH]c4ccccc34)C2c2c(F)cccc2Cl)no1 (centres undefined)	i	i	i	i	57
SMILES	p97 inhibitor	G6PDH CS	HKDC1 inhibitor	SUMO HTRF inh	Diaphorase inh
N#Cc1cc2c(=O)n3ccccc3nc2n(Cc2ccco2)c1=NC(=O)c1ccco1	i	i	i	52	i
CCOC(=O)CC(=O)CSc1nc2c(sc(=S)n2-c2ccc(OCC)cc2)c(=O)[nH]1	i	i	i	i	59.5
O=C1/C(=C/c2ccco2)Oc2c1ccc(O)c2CN1CCCCC1	i	i	i	61	i
O=C1CC(c2ccccc2F)C2=C(COC2=O)N1 (centres undefined)	i	i	i	i	i
Cc1ccc(S(=O)(=O)/N=C2/NC(=O)/C(=C/c3ccc(Br)o3)S2)cc1	i	i	i	i	i
COc1cc(CNc2ccc3[nH]c(=O)[nH]c3c2)ccc1OCC(=O)NC(C)(C)C	i	i	i	i	69
Cc1ccc(C(c2ccc(C)c(C)c2)C(O)C2OC(=O)C(O)C2O)cc1C (centres undefined)	nt	nt	i	nt	nt
O=C1NC(=S)S/C1=C\c1cc2ccccc2nc1N1CCCCC1	i	nt	i	55	nt
O=C(NCc1ccccc1CN1CCCC1)c1ccc(Cl)c(N2CCCC2=O)c1	nt	nt	i	nt	nt
O=[N+]([O-])c1c(NCCO)cc(N2CCC3(CC2)OCCO3)c2nonc12	i	i	i	i	55.4
S=c1[nH]ncn1/N=C/c1ccccc1	i	i	i	i	60.3
CCCCn1c(N)c(N(CCOC)C(=O)COC(=O)COc2ccccc2C#N)c(=O)[nH]c1=O	nt	nt	i	nt	nt
Cc1csc(N/N=C\c2cccnc2)n1	i	i	i	i	i
Cc1ccc(N=Cc2c(O)ccc3ccccc23)cc1F	i	i	i	i	i
N#Cc1ccc(Cl)cc1NC(=O)COC(=O)c1cccc(S(=O)(=O)N2CCOCC2)c1	nt	nt	i	nt	nt
Fc1ccc(-c2nc3cnccn3c2NC2CCCC2)cc1	i	i	i	54.4	i
O=[N+]([O-])c1cc([N+](=O)[O-])c2cccnc2c1Oc1ccccc1O	i	i	i	i	60.5
O=C(N/N=C/c1cn(Cc2cccc(F)c2)c2ccccc12)c1cc(O)cc(O)c1	nt	nt	i	66	nt
Cc1ccc(-n2c(=S)[nH]c3c(oc4ccccc43)c2=O)cc1	i	i	i	i	66
Oc1c(Cl)cc(CN2CCOCC2)c2cccnc12	nt	nt	i	nt	nt
C=CCNC(=S)/C(=C(\[O-])c1ccc(Cl)cc1)[n+]1ccccc1	14.7	nt	i	i	nt
COc1ccc(NC2CCCN(C(=O)CSc3ccccc3)C2)cc1OC (centres undefined)	nt	nt	i	i	nt
O=C(c1c(F)cccc1F)N(C1CCCCC1)C1CCCCC1	nt	nt	i	i	nt
Cc1c(Nc2cc(N3CCCCCC3)c3nonc3c2[N+](=O)[O-])c(=O)n(-c2ccccc2)n1C	i	i	i	i	51.4
CCc1ccc2c(c1)c(N=NC1=NC(=O)CS1)c(O)n2CC	i	i	i	i	79.1
SMILES	p97 inhibitor	G6PDH CS	HKDC1 inhibitor	SUMO HTRF inh	Diaphorase inh
COc1cccc(CNC(=O)c2ccc(NS(=O)(=O)c3ccc4[nH]c(=O)[nH]c4c3)cc2)c1	nt	nt	i	nt	nt
O=C(N/N=C/c1cccc(F)c1)c1cc(-c2ccco2)nc2ccccc12	i	i	i	79.2	i
NNC(=O)CNC(c1ccccc1)c1cc(Br)ccc1NC(=O)CCN1CCOCC1 (centres undefined)	18.6	i	i	i	i
COc1ccc(/C=C/C(=O)NC(=S)NNC(=O)c2cccnc2)cc1OC	i	i	i	i	82
NCCc1ccc(O)c(O)c1	i	i	i	i	54
O=S(=O)(c1ccc2ccccc2c1)N1CCC(c2nc(-c3ccncc3)no2)CC1	i	i	i	i	57.1
Nc1cc(=O)[nH]c2ncnn12	nt	nt	i	nt	nt
CNc1nc(SCC(=O)Nc2ccccc2)nc(N2CCOCC2)n1	nt	nt	i	i	nt
COc1cccc(OC)c1OCCCN1CCOCC1	i	i	i	i	53
